An excerpt weighted towards active compounds, which were near 3.5% of everything screened.
RGS4 block – human RGS4 inhibition; P49798; HEK293 M3R/RGS4 inducible, Fluo-4 calcium flux; stronger effect = higher value; triggered by carbachol at its EC20; B-score at 10 µM; hit rate 0.45% among 310,000; AID 463165;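 active = B-score, a plate-corrected calcium signal, over three deviations above library mean, with baseline fluorescence within five deviations of library mean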;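 note: RGS4 expression induced by doxycycline in cells with stable M3 receptor; B-score is computed from the integrated fluorescence ratio over baseline after carbachol; higher B-score means a larger calcium signal and so more RGS4 inhibition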
Target sequence (P49798 whole entry, looked up): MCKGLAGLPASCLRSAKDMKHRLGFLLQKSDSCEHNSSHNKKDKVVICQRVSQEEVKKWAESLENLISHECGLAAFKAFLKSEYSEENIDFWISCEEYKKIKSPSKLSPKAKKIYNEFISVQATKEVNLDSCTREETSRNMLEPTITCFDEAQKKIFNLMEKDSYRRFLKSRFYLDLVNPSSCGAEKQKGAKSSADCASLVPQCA
RGS4 pot – RGS4 potentiation or activation | HEK293 M3R/inducible RGS4, carbachol calcium flux Fluo4; stronger effect = lower value | B-score at 10 µM | hit rate 0.92% among 310,000;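 active = B-score of the integrated calcium signal more than 4 SD below the library mean, with starting fluorescence not abnormally high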;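 note: negative B-score means reduced calcium response which marks RGS4 activation or potentiation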
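System – HEK293 FlpIn-TREx cells, stable M3R, doxycycline-inducible RGS4 · Reagent – ECmax carbachol challenge · Times – compound preincubation 20 min at room temperature before agonist · Technique – Fluo4 fluorescence kinetic imaging of calcium · Measure – B score of integrated Fluo4 ratio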
MrgX1 ag – agonists of human MrgX1 receptor; hit rate 0.44% among 310,000; MrgX1-HEK293 cells, Fluo-4 calcium fluorescence, agonist mode; stronger effect = higher value; Q96LB2; AID 588627; B-score at 10 µM;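 active = calcium response B-score plate-corrected fluorescence ratio at least 3 library SD, with starting fluorescence B-score inside 5 SD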
Target sequence (Q96LB2 whole entry, looked up): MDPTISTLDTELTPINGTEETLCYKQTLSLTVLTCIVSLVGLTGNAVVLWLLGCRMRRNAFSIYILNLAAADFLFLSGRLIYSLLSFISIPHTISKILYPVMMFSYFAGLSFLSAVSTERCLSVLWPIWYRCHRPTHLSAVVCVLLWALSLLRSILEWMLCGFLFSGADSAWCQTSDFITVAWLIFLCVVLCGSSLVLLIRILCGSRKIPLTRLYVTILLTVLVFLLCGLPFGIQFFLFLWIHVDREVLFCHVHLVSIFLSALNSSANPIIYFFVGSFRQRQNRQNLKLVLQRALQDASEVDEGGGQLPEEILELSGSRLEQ
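Assay system: stable human MrgX1 HEK293 cell line. Quantity: 15,000 cells per well. Schedule: cells plated overnight, dye loaded 0.5 h 37 °C, 0.5 h room temperature. Detection: Fluo-4 NW calcium-flux fluorescence, kinetic read. Read-out basis: peak-minus-minimum fluorescence over baseline, converted to B scores. Control set: positive and negative control wells on each plate.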
MrgX1 allo act – allosterically activates human MrgX1 receptor signaling | Q96LB2 | MrgX1-HEK293, Fluo-4 calcium flux, FDSS; stronger effect = higher value | B-score at 10 µM | hit rate 0.63% among 310,000 | AID 588675;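 active = plate-corrected calcium response at least 3 library SD above typical, normal starting fluorescence, not activating the receptor alone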;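 note: compound read alongside a low EC10 to EC30 dose of BAM8-22 agonist; peak minus trough fluorescence over baseline measured at the second addition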
MrgX1 antagonist – blocks BAM8-22 activation of human MrgX1 receptor | MRGX1-HEK293 calcium flux, Fluo-4, BAM8-22 antagonism; stronger effect = lower value | B-score at 10 µM | hit rate 1.3% among 310,000;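 active = calcium-response B-score plate-corrected more than 3 library SD below zero, starting fluorescence within 5 deviations, no agonist response on first addition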;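 note: peak minus trough fluorescence over baseline after final BAM8-22 challenge near maximal dose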
MrgX1 allo conf – confirmation of human MrgX1 receptor positive allosteric modulators; shares compounds with MrgX1 allo act; MrgX1-HEK293, Fluo-4 calcium fluorescence, FDSS; activation (ratio percentage), % at 10 µM; hit rate 13% among 1,200;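 active = ratio at least 3 SD above the weak peptide control, stable starting fluorescence, no direct agonism earlier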;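 note: compound followed by low BAM8-22 agonist challenge near EC20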
HEK293 Ca flux – MrgX1 antagonist counter-screen hit in parental HEK293 cells. AID 624111. Fluo-4 calcium fluorescence, FDSS. shares compounds with MrgX1 antagonist. hit rate 2% among 4,000. fluorescence ratio F(max-min)/F0 at 10 µM;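 active = duplicate-averaged calcium fluorescence ratio at least three times the standard deviation of buffer wells, a nonspecific response in parental cells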
HEK293 Ca counter – counter-screen for MrgX1 allosteric activators: effect in parental HEK293 cells. shares compounds with MrgX1 antagonist. parental HEK293 calcium flux, Fluo-4 fluorescence ratio; stronger effect = higher value. fluorescence ratio F(max-min)/F0 at 10 µM. hit rate 0.4% among 4,000;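 active = calcium fluorescence ratio, averaged over duplicates, at least 3 SD of the buffer-well ratio, meaning a nonspecific response in receptor-free cells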;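 note: untransfected parental HEK293 lacking MrgX1 used as counterscreen for MrgX1 allosteric activators; fluorescence change taken during the second addition on a kinetic imager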
HEK293 Ca cntr2 – activity in parental HEK293 cells lacking MrgX1 receptor | fluorescence ratio F(max-min)/F0 at 10 µM | shares compounds with MrgX1 antagonist | hit rate 8.7% among 4,000 | Fluo-4 calcium fluorescence (FDSS); stronger effect = higher value | AID 624115;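 active = calcium fluorescence ratio at least three times the spread of buffer wells, meaning a non-specific response in parental cells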
Numbers without * were called inactive; i = inactive; x = not tested or not shown.

SMILES | RGS4 block | RGS4 pot | MrgX1 ag | MrgX1 allo act | MrgX1 antagonist | MrgX1 allo conf | HEK293 Ca flux | HEK293 Ca counter | HEK293 Ca cntr2
COc1cccc(C(=O)O/N=C(\N)c2ccc(C)cc2)c1 | i | i | i | i | i | x | x | x | x
C/C(=N/NC(=O)Cc1cccs1)c1ccco1 | i | i | i | i | i | x | x | x | x
COc1cccc(/C=N/NC(=S)Nc2cccc(C(=O)O)c2)c1O | i | i | i | i | i | x | x | x | x
Cc1cc(/C=C2\Cc3ccccc3C2=O)c(C)n1-c1ccccc1 | i | i | i | 25.5* | i | i | i | i | i
COC1c2ccccc2C(=O)N1Cc1ccc(F)cc1 (stereo not given) | i | i | i | i | i | x | x | x | x
CCOc1ccccc1N1CCN(C(=O)Nc2cccc(Cl)c2)CC1 | i | i | i | 11.1* | i | i | i | i | i
CCn1c(/N=C/c2ccccc2NS(=O)(=O)c2ccc(C)cc2)nc2ccccc21 | x | x | i | 13.5* | i | i | i | i | i
COc1ccc(S(=O)(=O)n2nc(OC(C)=O)cc2N(C(C)=O)C(C)=O)cc1 | i | i | i | 13.2* | i | i | i | i | i
O=C(CNCC1CCCO1)Nc1ccccc1N1CCCCCC1 (stereo not given) | i | i | i | 6.91* | i | i | i | i | i
C=CCn1c(C)c(C(C)=O)c(N2CCN(C(c3ccccc3)c3ccccc3)CC2)nc1=S | i | i | i | i | i | x | x | x | x
O=S(=O)(NCC1(N2CCOCC2)CCCCC1)c1ccccc1Cl | i | i | i | i | i | x | x | x | x
Cc1ccc(Nc2c3c(nc4ncnn24)CC(C)CC3)cc1 (stereo not given) | i | i | i | i | i | x | x | x | x
Cc1ccc(OCC(=O)Nc2ccccc2-c2ccccc2)cc1 | i | i | i | 6.61* | i | i | i | i | i
O=C1N[C@@H](Cc2ccccc2)C(=O)N2[C@@H]1C[C@]1(Br)c3ccccc3N(S(=O)(=O)c3ccccc3)[C@H]21 | i | i | i | i | i | x | x | x | x
C/C(=N\OCc1nc2ccccc2c(=O)n1/N=C/c1cc(C)cc([N+](=O)[O-])c1O)c1ccccc1 | i | i | i | i | i | x | x | x | x
O=C(OCC(=O)N1CCCC1)c1ccc(S(=O)(=O)Nc2ccccc2)cc1 | i | i | i | 12.2* | i | i | i | i | i
Cn1c(=O)c2[nH]c(N3CCCCC3)nc2n(C)c1=O | i | i | i | i | i | x | x | x | x
O=c1[nH]c(Nc2ccccc2Cl)cc2ccccc12 | i | i | i | 8.05* | i | i | i | i | i
O=C1CCC(/C=C/c2ccccc2)=NN1Cc1ccc(F)cc1 | i | i | i | i | i | x | x | x | x
COc1cccc(N/C(N)=N/c2nc(C(F)(F)F)cc(C(F)(F)F)n2)c1 | i | i | i | 10* | i | i | i | i | i
Cn1ncc([N+](=O)[O-])c1C(=O)N/N=C/c1ccc(F)cc1 | i | i | i | i | i | x | x | x | x
Cc1cccc(NC(=O)Nc2c(C)n(C)n(-c3ccccc3)c2=O)c1C | i | i | i | i | i | x | x | x | x
COc1ccc(NC(=O)c2cccc(C(=O)Nc3ccc(OC)cc3)n2)cc1 | i | i | i | 8.83* | i | i | i | i | i
COc1cccc(N2CCN(c3ccc4nnc(CCC(=O)Nc5ccccn5)n4n3)CC2)c1 | i | i | i | 7.49* | i | i | i | i | i
Cc1ccc(C(=O)NCC(=O)N(C)CC(=O)Nc2c(Cl)cccc2Cl)s1 | i | i | i | i | i | x | x | x | x
SMILES | RGS4 block | RGS4 pot | MrgX1 ag | MrgX1 allo act | MrgX1 antagonist | MrgX1 allo conf | HEK293 Ca flux | HEK293 Ca counter | HEK293 Ca cntr2
Cc1nc2c3cc(F)ccc3n(Cc3ccccc3F)c2s1 | i | i | i | 8.98* | i | i | i | i | i
C=C/C(C)=C/C[C@H]1C(=C)CCC2[C@](C)(C(=O)O)CCC[C@@]21C (stereo not given in full) | x | x | i | 7.39* | i | i | i | i | i
CCC1CCCCN1CCCNC(=O)CCC(=O)N1CC(C)Oc2ccccc21 (stereo not given) | i | i | i | i | i | x | x | x | x
CC1CN(CCn2cnc3c(N)ncnc32)CC(C)O1 (stereo not given) | i | i | i | i | i | x | x | x | x
CCOc1ccc(-c2[nH]ncc2-c2ccccc2)c(O)c1 | i | i | i | 12.8* | i | 17.5%* | i | i | i
COCCN1CCN(Cc2nc(C3(c4ccc(C)cc4)CCCC3)no2)CC1 | i | i | i | 9* | i | i | i | i | i
CC1CCCC(C)N1C(=C(Cl)Cl)C(=C1SCCS1)[N+](=O)[O-] (stereo not given) | i | i | i | i | i | x | x | x | x
Cc1ccc2nc(Cl)c(-c3ccccc3)cc2c1 | i | i | i | 8.27* | i | i | i | i | i
COc1ccc(Br)cc1C(=O)Nc1ccc(Cc2ccncc2)cc1 | i | i | i | i | i | x | x | x | x
Cc1[nH]ncc1-c1nc2ccccc2[nH]1 | i | i | i | 13.2* | i | i | i | i | i
Cc1cc(C(=O)NCc2ccccc2Cl)n(-c2ccccc2)n1 | i | i | i | 9.32* | i | i | i | i | i
C=CCNC(=S)Nc1ccc(OC)c(S(=O)(=O)N2CCOCC2)c1 | i | i | i | 8.73* | i | i | i | i | i
CCC1(Cc2ccccc2)NC(=O)c2ccccc2O1 (stereo not given) | i | i | i | 12.4* | i | i | i | i | i
Cc1ccc2c(c1)[C@H]1[C@H](CO2)[C@H](c2ccccc2)[C@]2(C)C(=O)Nc3cc(Cl)ccc3C(=O)N12 | x | x | i | i | i | x | x | x | x
Cn1c(SCC(=O)N2CCCC2=O)nc2ccccc21 | i | i | i | i | i | x | x | x | x

Compound activity as filed in PubChem BioAssay.
